Experimental data reported in article PMC9891086 (RSC Advances, 2023).

How the values were obtained:
COX-2 = target: T1, COX-2 (Homo sapiens, UniProt P35354); assay: biochemical
T1 sequence (P35354 18-604): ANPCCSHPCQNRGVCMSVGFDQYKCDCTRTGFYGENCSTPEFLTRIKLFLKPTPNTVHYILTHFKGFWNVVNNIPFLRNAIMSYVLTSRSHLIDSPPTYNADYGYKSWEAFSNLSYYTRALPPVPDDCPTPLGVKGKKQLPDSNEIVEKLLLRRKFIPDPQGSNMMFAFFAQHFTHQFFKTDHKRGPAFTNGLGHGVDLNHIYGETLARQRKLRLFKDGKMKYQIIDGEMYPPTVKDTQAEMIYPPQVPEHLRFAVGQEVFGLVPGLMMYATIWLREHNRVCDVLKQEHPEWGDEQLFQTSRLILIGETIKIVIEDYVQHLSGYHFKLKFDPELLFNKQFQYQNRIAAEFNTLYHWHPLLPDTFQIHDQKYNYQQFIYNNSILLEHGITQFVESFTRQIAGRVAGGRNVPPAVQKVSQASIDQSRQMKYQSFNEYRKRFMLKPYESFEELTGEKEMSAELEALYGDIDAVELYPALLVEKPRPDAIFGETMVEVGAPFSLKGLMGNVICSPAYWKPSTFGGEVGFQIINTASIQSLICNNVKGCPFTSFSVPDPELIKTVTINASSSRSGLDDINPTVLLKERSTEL

HepG2 cells = assay: MTT cytotoxic activity assay against HepG2 cells; assay type: cell-based; conditions: Homo sapiens, HepG2, 48 h, read-out: IC50 inhibitory effect on HepG2 cells
Method in brief: (§1)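 Cells seeded at 5 × 10^3 per well and grown 24 h, then exposed to a range of test compound concentrations for 48 h. Vehicle control was 0.1% DMSO and the positive control was adriamycin (10 μM). MTT was added from a 5 mg mL−1 stock for 4 h, and formazan was dissolved in DMSO. Viability was read at 490 nm, in three replicates per treatment.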

Caco-2 cells = assay: MTT cytotoxic activity assay against Caco-2 cells; assay type: cell-based; conditions: Homo sapiens, Caco-2, 48 h, read-out: IC50 inhibitory effect on Caco-2 cells
Method in brief: as §1

SMILES	IC50 (COX-2) [µM]	IC50 (HepG2 cells) [µM]	IC50 (Caco-2 cells) [µM]
OCc1ccccc1O[C@@H]1O[C@H](CO)[C@@H](O)[C@H](O)[C@H]1O [Compound 25, salicin]	162 ± 10		
c1cncc([C@@H]2CCCCN2)c1 [Compound 15, anabasine]	150 ± 11		
CCCCCCCCC/C=C\CCCCCCCCC(=O)O [Compound 1, cis-10-eicosaenoic acid]	10.8 ± 0.3	25 ± 1.08	
CC[C@H](CC[C@@H](C)[C@H]1CC[C@H]2[C@@H]3CC(=O)C4=CC(=O)CC[C@]4(C)[C@H]3CC[C@]12C)C(C)C [Compound 3, stigmast-4-en-3,6-dione]	67.9 ± 6.21		
Oc1ccccc1CN1CCCC[C@H]1c1cccnc1 [Compound 16, (2S)-N-hydroxybenzylanabasine]	24.2 ± 1.2		

Further lines, with some results ahead:

IC50 (COX-2) [µM]	SMILES	IC50 (HepG2 cells) [µM]	IC50 (Caco-2 cells) [µM]
123 ± 10.5	COc1cc(O)c(C(C)=O)c(OC)c1 [Compound 5, xanthoxylin]	8.21 ± 1.12	
149 ± 10	O=C1N[C@@H](O)C(O)=C1O [Compound 23, (S)-3,4,5-trihydroxy-1H-pyrrol-2 (5H)-one]		
146 ± 11	O=c1cc[nH]c(=O)[nH]1 [Compound 21, uracil]	78.5 ± 4.41	86 ± 2.96
19.3 ± 3.58	N[C@H]1CCC=C[C@H]1C(=O)O [Compound 14, (1R,6S)-6-aminocyclohex-2-ene-1-carboxylic acid]		
